One may read the Kd as the equilibrium constant for the complex coming apart. A low value points to higher affinity.

Results on 6 molecules are retold here after article PMC9898158 (Structure (London, England : 1993), 2022).

Counter-ions that a name gives are not always drawn. Like-named read-outs stand apart in the source and are kept apart here.

For test [1], the system named is WT and CLPP−/− MDA-MB-231 cells. The test can be described thus: Apoptotic onset check. Format: cell-based, human. Put shortly:
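WT and CLPP−/− MDA-MB-231 cells in DMEM/F-12 with 10% FBS and 2 mM L-glutamine were exposed to 1 μM test compound or DMSO for 24 hours. Morphology was checked by light microscopy and nuclei by DAPI fluorescence. Positive control was 2 μM doxorubicin or DMSO for 72 hours. Lysates were made by sonication in Dulbecco's PBS and protein-equalized, then run on SDS-PAGE, immunoblotted on PVDF and imaged on film.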

The test system of test [2] is TFAM and Grp75 levels in MDA-MB-231 CLPP−/− cells. The test can be described thus: Western blot of TFAM and Grp75, MDA-MB-231 CLPP−/−. The conditions noted are these: 1 μM, 24 hours. Format: cell-based, human. The method, boiled down:
(§1)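 MDA-MB-231 cells (WT or CLPP−/−) were grown in DMEM/F-12 with 10% FBS and 2 mM L-glutamine. They were treated for 24 hours with 1 μM test compound or 6 μM of a reference compound. Pellets were sonicated in Dulbecco's PBS and protein was equalized. TFAM and Grp75 were detected by SDS-PAGE, transfer to PVDF and western blotting, imaged by film.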

A further test relates to MDA-MB-231 WT cells. In words: Growth inhibition profiling. Format: cell-based, human. The conditions noted are these: read-out: IC50 (nM), MDA-MB-231 WT.
For the next test, the system named is MDA-MB-231 CLPX−/− cells. In words: Growth inhibition profiling. Format: cell-based, human. Conditions: read-out: IC50 (nM), MDA-MB-231 CLPX−/−.
Another test concerns MDA-MB-231 CLPP−/− cells. The test can be described thus: Growth inhibition profiling. Format: cell-based, human. Conditions: read-out: IC50 (nM), MDA-MB-231 CLPP−/−.
Test [3] has as its system TFAM and Grp75 levels in MDA-MB-231 WT cells. In words: Western blot of TFAM and Grp75, MDA-MB-231 WT. The conditions noted are these: 1 μM, 24 hours. Format: cell-based, human. Put shortly:
as §1
Background: In western blotting, separated proteins are transferred to a membrane and probed.

The test system of test [4] is HEK293 T-REx CLPX−/− cells. The test can be described thus: Growth inhibition profiling. Format: cell-based, human. The conditions noted are these: read-out: IC50 (nM), HEK293 T-REx CLPX−/−.
In test [5] the test system is HEK293 T-REx CLPP−/− cells. In words: Growth inhibition profiling. Format: cell-based, human. Conditions: read-out: IC50 (nM), HEK293 T-REx CLPP−/−.
Another test addresses human ClpP (Homo sapiens, UniProt Q16740). The test can be described thus: Casein-FITC degradation assay. Format: biochemical. The conditions noted are these: for Casein-FITC degradation h (at 2.5 μM ClpP): Hill coefficient, 2.5 μM ClpP protomer.
The next test has as its system HEK293 T-REx WT cells. The test can be described thus: Growth inhibition profiling. Format: cell-based, human. Conditions: read-out: IC50 (nM), HEK293 T-REx WT.
The next test deals with MDA-MB-468. In words: One-dose NCI-60 screen, MDA-MB-468. Format: cell-based, human. The conditions noted are these: 10 μM, 48-hour exposure. Put shortly: (§2)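 Run by NCI DCTD. Cells were seeded at 5,000–40,000/well in RPMI 1640 with 5% FBS and 2 mM L-glutamine and grown 24 h at 37 °C, 5% CO2. Test compound was added at 10 μM final for 48 h, with a time-zero plate kept. Cells were fixed with cold TCA (10% final for adherent, 16% for non-adherent) and stained with 0.4% SRB. Growth was calculated from A515 at 0 and 48 h.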

For the next test, the system named is COLO205. The test can be described thus: One-dose NCI-60 screen, COLO205. Format: cell-based, human. The conditions noted are these: 10 μM, 48-hour exposure. Put shortly: as §2
The subject of a further test is MDA-MB-231. In words: One-dose NCI-60 screen, MDA-MB-231. Conditions: 10 μM, 48-hour exposure. Format: cell-based, human.
Test [6] has as its target ClpP (substrate TFAM lacking the MTS) (Homo sapiens, UniProt Q16740). In words: In vitro degradation assay using TFAM. Conditions: 20 μM compound, 13.5 μM TFAM, 15.5 μM ClpP, 37 °C, 0-5 h. Format: biochemical.
Setting [7] is: Homo sapiens, HEK293-T-REx, 72 h.

Chain of human ClpP (Q16740 57-277): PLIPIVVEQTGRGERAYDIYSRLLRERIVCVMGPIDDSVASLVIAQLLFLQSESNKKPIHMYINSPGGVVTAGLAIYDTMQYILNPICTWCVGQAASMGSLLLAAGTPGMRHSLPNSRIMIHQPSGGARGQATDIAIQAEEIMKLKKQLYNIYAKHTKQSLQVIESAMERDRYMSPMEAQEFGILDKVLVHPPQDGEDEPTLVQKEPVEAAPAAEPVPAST
Chain of ClpP (substrate TFAM lacking the MTS) (Q16740 57-277): as above

For `C#Cc1cccc(CN2CCC3=C(C2)C(=O)N(Cc2ccc(Cl)cc2)C2=NCCN23)c1` [TR-27], the ClpX level entry in [1] (1 μM, 24 hours) is listed as “reduced”. The “signs of apoptosis (morphology, nuclear integrity, Mcl1, caspases 9, 3, 8)” value in [1] (1 μM, 24 hours) is “absence of significant apoptosis”. Besides, the “levels of TFAM and Grp75” value in test [2] was “unchanged”; in test [3], “reduced”. In addition, the IC50 in the test with MDA-MB-231 WT cells (72 hr, SRB assay) is 90.7 ± 1.7 nM; in the test on MDA-MB-231 CLPX−/− cells (72 hr, SRB assay) it was 98.9 ± 1.7 nM; with MDA-MB-231 CLPP−/− cells (72 hr, SRB assay) it was more than 1000 nM; in test [4] (72 hr, SRB assay), 57.7 ± 3.4 nM; in test [5] (72 hr, SRB assay), more than 1000 nM; in the test with HEK293 T-REx WT cells (72 hr, SRB assay) it was 46.1 ± 1.3 nM. The “Casein-FITC degradation h (at 2.5 μM ClpP)” value (“Casein-FITC degradation h” for short) at human ClpP was determined as 8.1 ± 1.2.

For the molecule `Cn1c2c(c(=O)n(Cc3ccc(Cl)cc3)c1=O)CN(Cc1cccc(C#N)c1)CC2` [TR-57, 3-((3-(4-chlorobenzyl)-1-methyl-2,4-dioxo-1,2,3,4,7,8-hexahydropyrido[4,3-d]pyrimidin-6(5H)-yl)methyl)benzonitrile], the IC50 was 19.3 ± 0.2 nM with MDA-MB-231 WT cells (Homo sapiens, MDA-MB-231, 72 h); 19.9 ± 0.3 nM in the test with MDA-MB-231 CLPX−/− cells (Homo sapiens, MDA-MB-231, 72 h); more than 1000 nM with MDA-MB-231 CLPP−/− cells (Homo sapiens, MDA-MB-231, 72 h); 11.8 ± 0.4 nM in test [4] (setting [7]); more than 1000 nM in test [5] (setting [7]); 8.9 ± 0.2 nM with HEK293 T-REx WT cells (setting [7]). In addition, the lethality was 15% with MDA-MB-468 and 41% in the test with COLO205. The growth suppression in the test on MDA-MB-231 is given as 68%. At human ClpP, this molecule came in with a dissociation constant (Kd) of 15.5 ± 12 nM. At human ClpP, the “Casein-FITC degradation h” value stood at 9.4 ± 7.8.

With `N#Cc1cccc(CN2CCC3=C(C2)C(=O)N(Cc2ccc(Cl)cc2)C2=NCCN23)c1` [TR-65, 3-((4-(4-Chlorobenzyl)-5-oxo-1,2,4,5,8,9-hexahydroimidazo[1,2-a]pyrido[3,4-e]pyrimidin-7(6H)-yl)methyl)benzonitrile], the IC50 is 9.4 ± 0.2 nM with MDA-MB-231 WT cells (Homo sapiens, MDA-MB-231, 72 h); 9.4 ± 0.2 nM in the test on MDA-MB-231 CLPX−/− cells (Homo sapiens, MDA-MB-231, 72 h); more than 1000 nM in the test with MDA-MB-231 CLPP−/− cells (Homo sapiens, MDA-MB-231, 72 h); 11 ± 0.2 nM in [4] (setting [7]); more than 1000 nM in [5] (setting [7]); 9.8 ± 0.3 nM in the test on HEK293 T-REx WT cells (setting [7]). For the same molecule, on human ClpP, the Kd is 23.3 ± 9.1 nM. The “Casein-FITC degradation h” value at human ClpP is 10.9 ± 2.5. Besides, the “degradation of TFAM by compound-activated ClpP” value in [6] is given as “degradation of TFAM by TR-activated ClpP in a time-dependent manner”.

Turning to `N#Cc1cccc(CN2CCc3ncn(Cc4ccc(Cl)cc4)c(=O)c3C2)c1` [TR-107], the IC50 is 29.4 ± 0.2 nM in the test on MDA-MB-231 WT cells (72 hr, SRB assay); 27.4 ± 0.8 nM in the test with MDA-MB-231 CLPX−/− cells (72 hr, SRB assay); more than 1000 nM in the test on MDA-MB-231 CLPP−/− cells (72 hr, SRB assay); 27 ± 2 nM in test [4] (72 hr, SRB assay); more than 1000 nM in test [5] (72 hr, SRB assay); 22.8 ± 0.7 nM in the test with HEK293 T-REx WT cells (72 hr, SRB assay). Moreover, the lethality in the test with MDA-MB-468 was determined as 22%. In the test on MDA-MB-231, this molecule gave a growth suppression of 73%. For the same molecule, the “Casein-FITC degradation h” value at human ClpP amounted to 5.5 ± 0.7.

For the molecule `N#Cc1cccc(CN2CCc3ncn(Cc4ccc(Br)cc4)c(=O)c3C2)c1` [TR-133, 3-([3-[(4-bromophenyl)methyl]-4-oxo-3H,4H,5H,6H,7H,8H-pyrido[4,3-d]pyrimidin-6-yl]methyl)benzonitrile], the IC50 with MDA-MB-231 WT cells (Homo sapiens, MDA-MB-231, 72 h) was 27.8 ± 0.4 nM; in the test on MDA-MB-231 CLPX−/− cells (Homo sapiens, MDA-MB-231, 72 h), 29.5 ± 0.7 nM; with MDA-MB-231 CLPP−/− cells (Homo sapiens, MDA-MB-231, 72 h) it was more than 1000 nM; in [4] (setting [7]) it was 26 ± 2 nM; in test [5] (setting [7]), more than 1000 nM; in the test with HEK293 T-REx WT cells (setting [7]) it was 20.7 ± 0.7 nM. On human ClpP, the affinity, expressed as Kd, was 29.1 ± 7.8 nM. In addition, the “Casein-FITC degradation h” value on human ClpP worked out at 6.2 ± 1.3.

As to `COc1cccc2c1C(=O)c1c(O)c3c(c(O)c1C2=O)C[C@@](O)(C(=O)CO)C[C@@H]3O[C@H]1C[C@H](N)[C@H](O)[C@H](C)O1` [doxorubicin, doxorubicin hydrochloride, reference compound], the “caspase 9 cleavage” value in test [1] (2 μM, 72 hrs, positive control) is “clearly showed caspase 9 cleavage”.
